Experimental data taken from ChEMBL document CHEMBL3526053, “Species-dependent uptake of glycylsarcosine but not oseltamivir in Pichia pastoris expressing the rat, mouse, and human intestinal peptide transporter PEPT1” (Drug Metab Dispos, 2012).

Legend:
Assay type in all cases: ADME
[1] = biological target: T1, Solute carrier family 15 member 1 (Mus musculus, UniProt Q9JIP7); assay: Drug uptake in Pichia pastoris GS115 expressing mouse recombinant PEPT1 at 5 uM after 30s by dual-channel liquid scintillation counting analysis in presence of acyclovir relative to control; settings: 0.5 min
T1 sequence (Q9JIP7 whole entry): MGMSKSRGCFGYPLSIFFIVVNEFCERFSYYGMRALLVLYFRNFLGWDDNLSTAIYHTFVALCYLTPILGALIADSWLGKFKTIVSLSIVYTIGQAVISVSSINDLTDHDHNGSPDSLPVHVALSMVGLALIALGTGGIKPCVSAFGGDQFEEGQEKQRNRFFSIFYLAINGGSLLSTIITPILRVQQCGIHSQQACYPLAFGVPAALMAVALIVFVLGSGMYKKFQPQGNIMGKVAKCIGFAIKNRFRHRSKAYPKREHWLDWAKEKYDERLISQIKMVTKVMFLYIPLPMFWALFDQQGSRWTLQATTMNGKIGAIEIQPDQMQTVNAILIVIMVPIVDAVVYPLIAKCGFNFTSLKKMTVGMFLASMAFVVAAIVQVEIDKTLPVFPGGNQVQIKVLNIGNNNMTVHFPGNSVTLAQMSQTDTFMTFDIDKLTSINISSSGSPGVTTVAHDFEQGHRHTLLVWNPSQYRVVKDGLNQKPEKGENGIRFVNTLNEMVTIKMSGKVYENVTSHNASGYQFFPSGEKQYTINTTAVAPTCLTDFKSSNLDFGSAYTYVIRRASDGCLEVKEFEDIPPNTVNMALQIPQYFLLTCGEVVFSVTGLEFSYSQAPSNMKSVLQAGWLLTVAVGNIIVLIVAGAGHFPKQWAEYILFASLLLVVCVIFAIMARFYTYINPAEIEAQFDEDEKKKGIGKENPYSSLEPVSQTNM
Summary of the method: (§1)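 [3H]GlySar 5.0 µM final, 30-s uptake at 24°C in 100 mM potassium phosphate pH 6.5, with or without a potential inhibitor at 10 mM. Cells are methanol-induced transformants. Values are vector-subtracted and expressed as percent of buffer control. Mean ± SE (n=3). ANOVA with Dunnett's test.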

[2] = biological target: T2, Solute carrier family 15 member 1 (Homo sapiens, UniProt P46059); assay: Drug uptake in Pichia pastoris GS115 expressing human recombinant PEPT1 at 5 uM after 30s by dual-channel liquid scintillation counting analysis in presence of valacyclovir relative to control; settings: 0.5 min; summary of the method: as §1
T2 sequence (P46059 whole entry): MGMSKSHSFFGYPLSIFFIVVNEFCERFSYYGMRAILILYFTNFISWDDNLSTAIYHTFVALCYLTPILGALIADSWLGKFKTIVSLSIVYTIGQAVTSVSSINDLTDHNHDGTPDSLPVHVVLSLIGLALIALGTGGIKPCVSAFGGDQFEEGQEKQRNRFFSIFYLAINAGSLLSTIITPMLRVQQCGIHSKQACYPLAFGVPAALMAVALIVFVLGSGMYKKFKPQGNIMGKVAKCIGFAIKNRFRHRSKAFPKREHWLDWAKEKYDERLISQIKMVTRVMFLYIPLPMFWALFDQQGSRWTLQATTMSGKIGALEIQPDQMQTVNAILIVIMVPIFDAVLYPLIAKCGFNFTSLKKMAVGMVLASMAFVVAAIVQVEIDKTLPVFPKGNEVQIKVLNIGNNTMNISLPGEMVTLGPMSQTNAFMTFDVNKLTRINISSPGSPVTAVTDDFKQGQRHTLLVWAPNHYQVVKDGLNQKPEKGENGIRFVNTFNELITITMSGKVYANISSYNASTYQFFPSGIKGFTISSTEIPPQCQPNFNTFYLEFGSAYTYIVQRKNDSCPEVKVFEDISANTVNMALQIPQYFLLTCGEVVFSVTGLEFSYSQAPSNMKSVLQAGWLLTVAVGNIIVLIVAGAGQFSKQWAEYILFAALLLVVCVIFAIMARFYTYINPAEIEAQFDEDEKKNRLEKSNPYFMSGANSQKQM

[3] = biological target: T1, Solute carrier family 15 member 1; assay: Drug uptake in Pichia pastoris GS115 expressing mouse recombinant PEPT1 at 5 uM after 30s by dual-channel liquid scintillation counting analysis in presence of valacyclovir relative to control; settings: in vivo, 0.5 min; summary of the method: as §1
[4] = biological target: T2, Solute carrier family 15 member 1; assay: Drug uptake in Pichia pastoris GS115 expressing human recombinant PEPT1 at 5 uM after 30s by dual-channel liquid scintillation counting analysis in presence of TEA relative to control; settings: 0.5 min; summary of the method: as §1
[5] = biological target: T3, Solute carrier family 15 member 1 (Rattus norvegicus, UniProt P51574); assay: Drug uptake in Pichia pastoris GS115 expressing rat recombinant PEPT1 at 5 uM after 30s by dual-channel liquid scintillation counting analysis in presence of TEA relative to control; settings: 0.5 min; summary of the method: as §1
T3 sequence (P51574 whole entry): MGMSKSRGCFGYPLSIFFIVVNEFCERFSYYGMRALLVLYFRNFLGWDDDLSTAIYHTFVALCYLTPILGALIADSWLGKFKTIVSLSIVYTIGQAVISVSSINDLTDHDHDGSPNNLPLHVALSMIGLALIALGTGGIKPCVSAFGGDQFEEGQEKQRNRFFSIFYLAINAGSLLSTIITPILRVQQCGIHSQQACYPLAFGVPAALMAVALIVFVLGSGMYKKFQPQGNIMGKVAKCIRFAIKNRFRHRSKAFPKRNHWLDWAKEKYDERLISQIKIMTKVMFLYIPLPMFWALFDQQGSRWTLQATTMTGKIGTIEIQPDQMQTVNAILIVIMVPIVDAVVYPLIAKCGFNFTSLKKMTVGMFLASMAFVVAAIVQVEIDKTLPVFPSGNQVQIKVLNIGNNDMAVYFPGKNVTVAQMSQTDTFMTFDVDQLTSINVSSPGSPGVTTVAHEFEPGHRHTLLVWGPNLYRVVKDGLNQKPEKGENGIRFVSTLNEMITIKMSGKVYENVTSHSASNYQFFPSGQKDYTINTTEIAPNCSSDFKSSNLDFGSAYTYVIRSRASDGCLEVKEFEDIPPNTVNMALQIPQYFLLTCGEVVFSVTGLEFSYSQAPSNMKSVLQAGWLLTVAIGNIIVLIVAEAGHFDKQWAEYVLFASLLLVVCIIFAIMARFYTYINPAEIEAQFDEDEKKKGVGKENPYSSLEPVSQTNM

[6] = biological target: T4, PEPT1 (Homo sapiens, UniProt P46059); assay: Drug uptake in Pichia pastoris GS115 expressing human recombinant PEPT1 at 5 uM after 30 mins by dual-channel liquid scintillation counting analysis relative to vector control; settings: read-out: FC
T4 sequence (P46059 whole entry): T2 sequence (P46059 whole entry)
Summary of the method: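 5.0 µM radiolabelled substrate ([3H]GlySar or [14C]oseltamivir) is incubated 30 min at 24°C with induced transformants in 100 mM potassium phosphate pH 6.5. Cell-associated radioactivity is counted by scintillation after standing 24 h and normalised to OD600. Results are compared with pPIC3.5K vector-alone cells. Mean ± SE (n=6).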

- Drug uptake [1]: 99.8%
- Drug uptake [2]: 3.5%
- Drug uptake [3]: 4.5%
- Drug uptake [4]: 113%
- Drug uptake [5]: 94.8%
- uptake ratio at 0.5 h, 5 µM [6]: 30
Structure (SMILES): [3H]C(C(=O)O)N(C)C(=O)CN (stereo unspecified)
